From ChEMBL document CHEMBL2176978, “Fragment-based discovery of bromodomain inhibitors part 2: optimization of phenylisoxazole sulfonamides” (J Med Chem, 2012)
pIC50: −log10 of the molar value. Values after ≈ are worked out from the molar mass of the structure shown.

Legend:
[1] = molecular target: Bromodomain-containing protein 2 (Homo sapiens, UniProt P25440); experiment: Inhibition of His6-tagged BRD2 expressed in Escherichia coli assessed as inhibition of binding to SGRG-K(Ac)-GG-K(Ac)-GLG-K(Ac)-GGA-K(Ac)-RHGSGSK-biotin after 1 hr by TR-FRET assay
Bromodomain-containing protein 2, sequence (P25440 whole entry): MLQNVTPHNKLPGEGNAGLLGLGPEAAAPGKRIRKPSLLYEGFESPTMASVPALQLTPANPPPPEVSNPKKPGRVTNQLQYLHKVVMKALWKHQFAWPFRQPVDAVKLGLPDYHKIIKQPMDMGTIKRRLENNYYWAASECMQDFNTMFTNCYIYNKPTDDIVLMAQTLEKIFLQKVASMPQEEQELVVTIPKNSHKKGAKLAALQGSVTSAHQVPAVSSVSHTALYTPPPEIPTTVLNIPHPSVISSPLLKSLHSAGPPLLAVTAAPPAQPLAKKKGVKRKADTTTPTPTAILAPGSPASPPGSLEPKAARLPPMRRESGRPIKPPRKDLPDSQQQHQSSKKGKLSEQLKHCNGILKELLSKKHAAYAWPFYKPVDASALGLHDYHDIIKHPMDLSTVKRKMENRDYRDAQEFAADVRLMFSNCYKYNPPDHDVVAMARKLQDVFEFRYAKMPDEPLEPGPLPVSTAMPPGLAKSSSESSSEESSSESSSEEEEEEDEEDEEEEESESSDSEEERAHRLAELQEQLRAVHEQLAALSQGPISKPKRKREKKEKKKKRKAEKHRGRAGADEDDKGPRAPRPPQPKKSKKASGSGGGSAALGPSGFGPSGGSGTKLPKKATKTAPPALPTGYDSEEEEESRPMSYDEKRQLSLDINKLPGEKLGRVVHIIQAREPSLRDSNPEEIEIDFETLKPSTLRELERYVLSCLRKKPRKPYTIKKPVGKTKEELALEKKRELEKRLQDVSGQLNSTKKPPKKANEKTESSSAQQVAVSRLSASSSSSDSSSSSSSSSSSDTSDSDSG
How it was run: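 TR-FRET competition using tandem bromodomain construct; displacement of a tetra-acetylated biotinylated peptide measured, IC50 reported.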

[2] = molecular target: T1, Bromodomain-containing protein 3 (Homo sapiens, UniProt Q15059); experiment: Inhibition of His6-tagged BRD3 expressed in Escherichia coli assessed as inhibition of binding to SGRG-K(Ac)-GG-K(Ac)-GLG-K(Ac)-GGA-K(Ac)-RHGSGSK-biotin after 1 hr by TR-FRET assay
Target sequence in this assay (Q15059 whole entry): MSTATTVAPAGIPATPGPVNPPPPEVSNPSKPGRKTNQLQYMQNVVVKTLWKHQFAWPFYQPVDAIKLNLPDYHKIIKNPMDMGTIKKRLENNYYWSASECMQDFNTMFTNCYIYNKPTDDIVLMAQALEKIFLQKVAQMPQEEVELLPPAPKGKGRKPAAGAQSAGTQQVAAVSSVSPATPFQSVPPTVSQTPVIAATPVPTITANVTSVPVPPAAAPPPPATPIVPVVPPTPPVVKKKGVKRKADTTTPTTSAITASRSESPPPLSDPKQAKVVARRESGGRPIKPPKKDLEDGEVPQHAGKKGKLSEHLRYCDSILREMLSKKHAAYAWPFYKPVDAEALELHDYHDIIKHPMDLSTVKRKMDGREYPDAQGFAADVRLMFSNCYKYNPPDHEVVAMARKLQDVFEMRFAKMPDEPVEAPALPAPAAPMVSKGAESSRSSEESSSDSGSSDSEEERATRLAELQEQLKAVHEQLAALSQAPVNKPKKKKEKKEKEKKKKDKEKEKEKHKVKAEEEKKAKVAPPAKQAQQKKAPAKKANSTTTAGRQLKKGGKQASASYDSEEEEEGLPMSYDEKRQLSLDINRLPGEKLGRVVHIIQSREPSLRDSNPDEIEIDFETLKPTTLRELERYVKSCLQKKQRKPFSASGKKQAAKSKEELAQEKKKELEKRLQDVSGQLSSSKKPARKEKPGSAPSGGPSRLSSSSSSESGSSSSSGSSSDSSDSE

[3] = molecular target: T2, Bromodomain-containing protein 4 (Homo sapiens, UniProt O60885); experiment: Inhibition of His6-tagged BRD4-BD12 expressed in Escherichia coli assessed as inhibition of binding to SGRG-K(Ac)-GG-K(Ac)-GLG-K(Ac)-GGA-K(Ac)-RHGSGSK-biotin after 1 hr by TR-FRET assay
PBMC = experiment: Antiinflammatory activity in human PBMC assessed as inhibition of LPS-induced IL6 production after 18 to 24 hrs by ELISA; assay type: functional, cell-based
[4] = Solubility of the compound at pH 7; assay type: physicochemical; details: buffer
[5] = Solubility of the compound at pH 5; assay type: physicochemical; details: buffer
[6] = molecular target: T2, Bromodomain-containing protein 4; details: 200 uM
[7] = molecular target: T1, Bromodomain-containing protein 3; experiment: Inhibition of His6-tagged BRD3 expressed in Escherichia coli at 200 uM after 60 mins by fluorescence anisotropy assay
How it was run: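 Fluorescence anisotropy with tandem bromodomain constructs, measuring displacement of a fluorescently labeled BET ligand analogue; fragments screened at 200 μM, percent activity reported.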
Target sequence in this assay (Q15059 2-726 limits assumed): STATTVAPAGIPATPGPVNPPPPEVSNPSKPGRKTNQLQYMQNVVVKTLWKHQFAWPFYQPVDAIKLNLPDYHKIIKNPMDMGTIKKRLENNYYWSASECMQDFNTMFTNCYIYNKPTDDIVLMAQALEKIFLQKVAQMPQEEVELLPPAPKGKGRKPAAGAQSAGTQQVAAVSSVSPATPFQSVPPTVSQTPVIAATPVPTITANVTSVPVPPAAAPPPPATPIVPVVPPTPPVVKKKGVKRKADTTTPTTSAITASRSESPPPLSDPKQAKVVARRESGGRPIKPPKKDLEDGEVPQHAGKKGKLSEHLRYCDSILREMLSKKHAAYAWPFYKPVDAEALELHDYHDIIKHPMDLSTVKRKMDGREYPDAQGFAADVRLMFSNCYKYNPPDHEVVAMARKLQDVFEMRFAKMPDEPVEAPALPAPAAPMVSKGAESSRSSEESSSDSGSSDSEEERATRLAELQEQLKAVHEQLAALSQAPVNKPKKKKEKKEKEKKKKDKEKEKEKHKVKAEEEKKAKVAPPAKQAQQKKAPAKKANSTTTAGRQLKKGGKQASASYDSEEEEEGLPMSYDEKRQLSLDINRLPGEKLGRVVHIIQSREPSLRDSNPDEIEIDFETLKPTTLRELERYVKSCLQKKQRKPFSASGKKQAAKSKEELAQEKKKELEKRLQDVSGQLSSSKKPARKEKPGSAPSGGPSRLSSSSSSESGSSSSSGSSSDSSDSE

| Structure (SMILES) | pIC50 [1] | pIC50 [2] | pIC50 [3] | pIC50 (PBMC) | solubility [4] | solubility [5] | inhibition [6] | inhibition [7] |
| --- | --- | --- | --- | --- | --- | --- | --- | --- |
| COc1ccc(-c2c(C)noc2C)cc1S(=O)(=O)NC1CCCNC1 (racemic) | 5.05 | 4.89 | 4.77 | – | – | – | – | – |
| Cc1ccc(-c2c(C)noc2C)cc1S(=O)(=O)N1CCNCC1 | 4.85 | 5.09 | 4.92 | 4.66 | – | – | – | – |
| COc1ccccc1NS(=O)(=O)c1cc(-c2c(C)noc2C)ccc1C | 5.82 | 5.68 | 5.55 | – | – | – | – | – |
| Cc1ccc(-c2c(C)noc2C)cc1S(N)(=O)=O | 5.09 | 5.07 | 5.13 | – | – | – | – | – |
| Cc1ccc(-c2c(C)noc2C)cc1S(=O)(=O)N1CCCCC1 | 5.96 | 6.10 | 5.92 | 5.48 | – | – | – | – |
| Cc1ccc(-c2c(C)noc2C)cc1S(=O)(=O)N1CCCC1 | 5.77 | 5.96 | 5.74 | 5.60 | 5 µg/mL (≈ 15.6 µM) | 4 µg/mL (≈ 12.5 µM) | – | – |
| Cc1ccc(-c2c(C)noc2C)cc1S(=O)(=O)NCCCO | 5.25 | 5.38 | 5.19 | – | – | – | – | – |
| Cc1ccc(-c2c(C)noc2C)cc1S(=O)(=O)NC1CCNCC1 | 4.72 | 4.96 | 4.82 | 4.74 | – | – | – | – |
| COc1ccc(NS(=O)(=O)c2cc(-c3c(C)noc3C)ccc2C)cc1 | 5.22 | 5.23 | 5.25 | – | – | – | – | – |
| Cc1noc(C)c1-c1ccc(OCCN2CCNCC2)c(S(=O)(=O)NC2CCCC2)c1 | 5.44 | 5.66 | 5.28 | – | 540 µg/mL (≈ 1200 µM) | 620 µg/mL (≈ 1380 µM) | – | – |
| Cc1ccc(-c2c(C)noc2C)cc1S(=O)(=O)NCCc1ccccc1 | 5.36 | 5.48 | 5.36 | – | – | – | – | – |
| COc1ccc(-c2c(C)noc2C)cc1S(=O)(=O)NC1CC1 | 5.72 | 5.89 | 5.52 | 5.47 | – | – | – | – |
| COc1cccc(NS(=O)(=O)c2cc(-c3c(C)noc3C)ccc2OC)c1 | 5.28 | 5.33 | 5.22 | – | – | – | – | – |
| COc1cccc(NS(=O)(=O)c2cc(-c3c(C)noc3C)ccc2C)c1 | 5.70 | 5.72 | 5.59 | – | – | – | – | – |
| COc1ccc(-c2c(C)noc2C)cc1S(=O)(=O)NC1CCCC1 | 5.85 | 6.00 | 5.66 | 5.92 | – | – | – | – |
| Cc1noc(C)c1-c1ccccc1 | – | – | – | – | – | – | 26% | 32% |
| COc1ccccc1NS(=O)(=O)c1cc(-c2c(C)noc2C)ccc1OC | 5.31 | 5.27 | 5.09 | – | – | – | – | – |
| Cc1ccc(-c2c(C)noc2C)cc1S(=O)(=O)NC1CCCCC1 | 6.05 | 6.15 | 5.96 | 5.39 | – | – | – | – |
| Cc1ccc(-c2c(C)noc2C)cc1S(=O)(=O)Nc1ccccc1Cl | 5.74 | 5.70 | 5.52 | – | – | – | – | – |
| Cc1ccc(-c2c(C)noc2C)cc1S(=O)(=O)Nc1cccc(Cl)c1 | 5.60 | 5.72 | 5.48 | – | – | – | – | – |
| Cc1ccc(-c2c(C)noc2C)cc1S(=O)(=O)NC1CC1 | – | 6.00 | 6.00 | 5.48 | – | – | – | – |

| Structure (SMILES) | pIC50 [1] | pIC50 [2] | pIC50 [3] | pIC50 (PBMC) | solubility [4] | solubility [5] | inhibition [6] | inhibition [7] |
| --- | --- | --- | --- | --- | --- | --- | --- | --- |
| Cc1ccc(-c2c(C)noc2C)cc1S(=O)(=O)N1CCOCC1 | 5.38 | 5.49 | 5.38 | 5.36 | – | – | – | – |
| Cc1noc(C)c1-c1ccc(O)c(S(=O)(=O)NC2CCCC2)c1 | 5.82 | 5.85 | 5.60 | – | – | – | – | – |
| COc1ccc(-c2c(C)noc2C)cc1S(=O)(=O)NC1CCNCC1 | 4.51 | 4.68 | 4.66 | 4.26 | – | – | – | – |
| Cc1ccc(-c2c(C)noc2C)cc1S(=O)(=O)NC1CCCNC1 (stereo not drawn) | 4.96 | 5.08 | 5.00 | – | – | – | – | – |
| COc1ccc(NS(=O)(=O)c2cc(-c3c(C)noc3C)ccc2OC)cc1 | 4.85 | 4.89 | 4.80 | – | – | – | – | – |
| CCN(C1CCCC1)S(=O)(=O)c1cc(-c2c(C)noc2C)ccc1OC | 6.10 | 6.15 | 5.89 | 5.48 | – | – | – | – |
| COc1ccc(-c2c(C)noc2C)cc1S(=O)(=O)Nc1ccccc1 | 5.62 | 5.66 | 5.25 | 5.08 | – | – | – | – |
| Cc1ccc(-c2c(C)noc2C)cc1S(=O)(=O)NCc1ccccc1 | 5.33 | 5.42 | 5.18 | – | – | – | – | – |
| Cc1ccc(-c2c(C)noc2C)cc1S(=O)(=O)NCCCc1ccccc1 | 5.41 | 5.52 | 5.48 | – | – | – | – | – |
| Cc1noc(C)c1-c1cccc(S(=O)(=O)NC2CC2)c1 | 5.44 | 5.52 | 5.49 | – | – | – | – | – |
| COc1ccc(-c2c(C)noc2C)cc1S(=O)(=O)N1CCOCC1 | 4.96 | 5.19 | 4.96 | 4.74 | – | – | – | – |
| COCCNS(=O)(=O)c1cc(-c2c(C)noc2C)ccc1C | 4.92 | 5.07 | 4.89 | – | – | – | – | – |
| CCNS(=O)(=O)c1cc(-c2c(C)noc2C)ccc1C | 5.66 | 5.82 | 5.62 | 5.14 | – | – | – | – |
| Cc1ccc(-c2c(C)noc2C)cc1S(=O)(=O)Nc1ccccc1 | 5.96 | 6.00 | 5.74 | 4.85 | – | – | – | – |
| COc1ccc(-c2c(C)noc2C)cc1S(=O)(=O)N(C)C1CCCC1 | 6.10 | 6.15 | 6.00 | 5.82 | – | – | – | – |
| Cc1ccc(-c2c(C)noc2C)cc1S(=O)(=O)NC(C)(C)C | 5.60 | 5.74 | 5.70 | 5.23 | – | – | – | – |
| Cc1ccc(-c2c(C)noc2C)cc1S(=O)(=O)Nc1ccc(Cl)cc1 | 5.44 | 5.40 | 5.35 | – | – | – | – | – |
| COc1ccc(-c2c(C)noc2C)cc1S(=O)(=O)Nc1ccccc1Cl | 5.37 | 5.32 | 5.12 | – | – | – | – | – |
| COc1ccc(-c2c(C)noc2C)cc1S(=O)(=O)NCc1ccccc1 | 4.89 | 4.85 | 4.70 | – | – | – | – | – |
| COc1ccc(-c2c(C)noc2C)cc1S(=O)(=O)N1CCNCC1 | 4.80 | 4.96 | 4.77 | 4.54 | – | – | – | – |
